Results taken from ChEMBL document CHEMBL4118256, “Second Generation of Mannich Base-Type Derivatives with in Vivo Activity against Trypanosoma cruzi” (J Med Chem, 2018).
Calls of active or inactive are those of the source. The rule behind the calls is not given here.

Assays:
Mus musculus [1] = test: (§1) Hepatotoxicity in Balb/c mouse infected with Trypanosoma cruzi MHOM/Pe/2011/Arequipa DTU 5 trypamastigotes assessed as change in alkaline phosphatase level at […], po once daily for 5 consecutive days starting from day 10 post infection measured on day 16 post infection by biochemical analysis relative to control; type: toxicity, organism-based; settings: in vivo
In short: (§2)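 Serum clinical chemistry in Arequipa-infected female BALB/c mice. Oral 20 mg·kg-1 per day for 5 days, started day 10 or day 75 pi. Samples taken at day 16 pi or day 81 pi, and on necropsy day. Markers: CK-MB and LDH (U/L), AST, ALT and alkaline phosphatase (U/L), total bilirubin. Results scored relative to infected untreated controls; uninfected reference n = 15.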

Mus musculus [2] = test: (§3) Hepatotoxicity in Balb/c mouse infected with Trypanosoma cruzi MHOM/Pe/2011/Arequipa DTU 5 trypamastigotes assessed as increase in ratio of serum ALT to GPT level at 100 mg/kg, po once daily for 5 consecutive days starting from day 10 post infection measured on day 16 post infection by biochemical analysis relative to control; type: toxicity, organism-based; settings: in vivo
Mus musculus [3] = test: (§4) Cardiotoxicity in Balb/c mouse infected with Trypanosoma cruzi MHOM/Pe/2011/Arequipa DTU 5 trypamastigotes assessed as change in serum LDH level at 20 mg/kg, po once daily for 5 consecutive days starting from day 10 post infection measured on day 16 post infection by biochemical analysis relative to control; type: toxicity, organism-based; settings: in vivo; in short: as §2
Mus musculus [4] = test: Toxicity in Balb/c mouse assessed as death at 20 mg/kg, po once daily for 5 consecutive days starting from day 75 post infection; type: organism-based; settings: in vivo
In short: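 Female BALB/c mice (8-10 weeks, 20-25 g), groups of six, infected i.p. with 5 x 10^5 Arequipa bloodstream trypomastigotes. Dosing was oral, 20 mg·kg-1 per day for 5 days, given as a 2 mg·mL-1 suspension in 5% DMSO/0.5% hydroxypropyl methylcellulose. Treatment started day 10 pi (acute phase) or day 75 pi (chronic phase). Deaths and body-mass loss were monitored during and after treatment.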

Mus musculus [5] = test: as §4, with “Hepatotoxicity” for “Cardiotoxicity”, “increase” for “change”, “total bilirubin” for “serum LDH”, “127” for “16”; type: toxicity, organism-based; settings: in vivo
Trypanosoma cruzi [6] = test: Antitrypanosomal activity against Trypanosoma cruzi MHOM/Pe/2011/Arequipa DTU 5 trypamastigotes infected in Balb/c mouse assessed as reduction in Ig-G level in serum at 20 mg/kg, po once daily for 5 consecutive days starting from day 75 post infection measured on day 81 post infection by ELISA; type: functional, organism-based
In short: (§5)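 Female BALB/c mice (8-10 weeks, 20-25 g), six per group, infected i.p. with 5 x 10^5 Arequipa bloodstream trypomastigotes. Compound was given orally once daily for 5 days from day 10 or day 75 pi, at 20 mg·kg-1 per day in 5 % DMSO/0.5 % HPMC. Anti-T. cruzi IgG in serum was measured by ELISA with Fe-SOD antigen, read as OD 490 nm.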

Mus musculus [7] = test: as §4, with “decrease” for “change”, “75” for “10”, “127” for “16”; type: toxicity, organism-based; parameters: scale not given: the % may be the effect or the level left; settings: in vivo; in short: as §2
Mus musculus [8] = test: (§6) Nephrotoxicity in Balb/c mouse infected with Trypanosoma cruzi MHOM/Pe/2011/Arequipa DTU 5 trypamastigotes assessed as change in uric acid level in serum at 20 mg/kg, po once daily for 5 consecutive days starting from day 10 post infection measured on day 127 post infection by biochemical analysis relative to control; type: toxicity, organism-based; settings: in vivo
Mus musculus [9] = test: Toxicity in Balb/c mouse assessed as reduction in body mass at 20 mg/kg, po once daily for 5 consecutive days starting from day 75 post infection relative to control; type: organism-based; parameters: scale not given: the % may be the effect or the level left; settings: in vivo
Trypanosoma cruzi [10] = test: (§7) Antitrypanosomal activity against Trypanosoma cruzi MHOM/Pe/2011/Arequipa DTU 5 trypamastigotes infected in Balb/c mouse assessed as reduction in parasitaemia reactivation in brain tissue at 20 mg/kg, po pretreated once daily for 5 consecutive days starting from day 10 post infection followed by cyclophosphamide-induced immunosuppression on day 100 post infection every 4 days for a maximum of 3 doses measured on day 127 post infection by PCR method; type: functional; parameters: scale not given: the % may be the effect or the level left
In short: (§8)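 Necropsy on day 127 pi after oral treatment and cyclophosphamide immunosuppression. Tissue DNA was amplified by PCR targeting the ~300 bp T. cruzi SOD gene, 200 nM each primer, 30 cycles with 55.5 °C annealing. Products run on 2 % agarose; positive organs counted out of six mice.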

Trypanosoma cruzi [11] = test: as §7, with “Ig-G level” for “parasitaemia reactivation”, “serum” for “brain tissue”, “ELISA” for “PCR method”; type: functional, organism-based; in short: as §5
Mus musculus [12] = test: as §4, with “ratio of creatine kinase in muscle to brain” for “serum LDH level”; type: toxicity, organism-based; settings: in vivo; in short: as §2
Mus musculus [13] = test: as §6, with “decrease” for “change”, “75” for “10”, “81” for “127”; type: toxicity, organism-based; parameters: scale not given: the % may be the effect or the level left; settings: in vivo
Trypanosoma cruzi [14] = test: as §7, with “adipose” for “brain”; type: functional; parameters: scale not given: the % may be the effect or the level left; in short: as §8
Trypanosoma cruzi [15] = test: as §7, with “lung” for “brain”; type: functional; parameters: scale not given: the % may be the effect or the level left; in short: as §8
Mus musculus [16] = test: as §3, with “AST” for “ALT”, “GOT” for “GPT”, “20” for “100”, “127” for “16”; type: toxicity, organism-based; settings: in vivo
Mus musculus [17] = test: as §6, with “as increase” for “as change”, “at […]” for “at 20”, “day 16” for “day 127”; type: toxicity, organism-based; settings: in vivo
Mus musculus [18] = test: as §1, with “decrease” for “change”, “75” for “10”, “81” for “16”; type: toxicity, organism-based; parameters: scale not given: the % may be the effect or the level left; settings: in vivo; in short: as §2
Trypanosoma cruzi [19] = test: (§9) Antitrypanosomal activity against Trypanosoma cruzi MHOM/Pe/2011/Arequipa DTU 5 trypamastigotes infected in Balb/c mouse assessed as reduction in parasitaemia reactivation in spleen tissue at 100 mg/kg, po pretreated once daily for 5 consecutive days starting from day 75 post infection followed by cyclophosphamide-induced immunosuppression on day 100 post infection every 4 days for a maximum of 3 doses measured on day 127 post infection by PCR method; type: functional; parameters: scale not given: the % may be the effect or the level left
Trypanosoma cruzi [20] = test: as §9, with “lung” for “spleen”; type: functional; parameters: scale not given: the % may be the effect or the level left; in short: as §8
Trypanosoma cruzi [21] = test: as §9, with “heart” for “spleen”; type: functional; parameters: scale not given: the % may be the effect or the level left; in short: as §8
Trypanosoma cruzi [22] = test: as §9, with “adipose” for “spleen”; type: functional; parameters: scale not given: the % may be the effect or the level left; in short: as §8
Trypanosoma cruzi [23] = test: Antitrypanosomal activity against Trypanosoma cruzi MHOM/Pe/2011/Arequipa DTU 5 trypamastigotes infected in Balb/c mouse assessed as reduction in parasitaemia level at 100 mg/kg, po once daily for 5 consecutive days starting from day 10 post infection measured up to day 50 post infection by Neubauer chamber method; type: functional, organism-based
Trypanosoma cruzi [24] = test: as §9, with “bone marrow” for “spleen”; type: functional; parameters: scale not given: the % may be the effect or the level left; in short: as §8

Structure (SMILES): COc1ccc(C(=O)CCN2CCN(c3ccc([N+](=O)[O-])cc3)CC2)cc1
- Activity (Mus musculus [1]): < 10%
- Activity (Mus musculus [2]): > 40%

Structure (SMILES): O=C(Cn1ccnc1[N+](=O)[O-])NCc1ccccc1 [BENZNIDAZOLE]
- Activity (Mus musculus [3]): < 10%
- Activity (Mus musculus [4]): Non-Toxic
- Activity (Mus musculus [5]): <= 10%
- Activity (Trypanosoma cruzi [6]): inactive
- Activity (Mus musculus [7]): <= 20%
- Activity (Mus musculus [8]): < 10%
- Activity (Mus musculus [9]): > 10%
- Activity (Trypanosoma cruzi [10]): 33%
- Activity (Trypanosoma cruzi [11]): Active
- Activity (Mus musculus [12]): < 10%
- Activity (Mus musculus [13]): > 40%
- Activity (Trypanosoma cruzi [14]): 33%
- Activity (Trypanosoma cruzi [15]): 33%
- Activity (Mus musculus [16]): > 40%

Structure (SMILES): COc1ccc(C(=O)CCN2CCN(c3ccc(F)cc3)CC2)cc1
- Activity (Mus musculus [17]): <= 20%
- Activity (Mus musculus [18]): <= 10%

Structure (SMILES): COc1ccc(C(=O)CCN2CCN(c3ccc(Cl)cc3)CC2)cc1
- Activity (Trypanosoma cruzi [19]): 78%
- Activity (Trypanosoma cruzi [20]): 78%
- Activity (Trypanosoma cruzi [21]): 78%
- Activity (Trypanosoma cruzi [22]): 78%
- Activity (Trypanosoma cruzi [23]): Active
- Activity (Trypanosoma cruzi [24]): 78%
